In brackets after ≈: the same amount, converted by molar mass.
What was measured:
Assay type in all cases: functional
Callosobruchus maculatus = test: Insecticidal activity against adult Callosobruchus maculatus assessed as mortality at 0.1% at 27 +/-1 degC after 24 hr by contact based film residue method
Outline: (§1)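 Lab-reared adults, 2-5 days old, exposed to a dry film: 1 mL of 0.1% compound solution in dichloromethane is swirled in a 90 mm Petri plate and dried 3-5 min. Ten adults per plate are held at 27 ± 1 °C and 70% RH. Mortality is scored at 24 h, with no response to touch counted as dead. Triplicates, solvent control, malathion reference.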

Tribolium castaneum [1] = test: Insecticidal activity against adult Tribolium castaneum (red flour beetle) assessed as mortality at 0.1% at 27 +/-1 degC after 24 hr by contact based film residue method; outline: as §1
Tribolium castaneum [2] = test: Insecticidal activity against adult Tribolium castaneum (red flour beetle) in compound pre-treated green gram grains assessed as mortality at 20 mg/kg after 48 hr by feeding based residue method; conditions: in Vigna radiata
Outline: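 Green gram grains are treated with compound in dichloromethane (0.6 mg in 5 mL) at 20 mg active ingredient per kg grain (0.002%). Ten adults are released onto 10 g of treated grain in a plastic box. Mortality is recorded after 48 h. Triplicate, solvent-treated control.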

Spodoptera litura [3] = test: Insecticidal activity against third-instar larval stage of Spodoptera litura assessed as mortality at 0.1% applied topically on the ventral side of the larvae measured after 24 hr by contact method
Outline: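 Field-collected larvae are reared in the lab at 27 ± 1 °C and 70% RH. Two microliters of a 0.1% dichloromethane solution is applied to the ventral side. Ten treated larvae are kept per glass bottle and fed fresh castor leaves. Mortality is recorded at 24 h. Triplicate, solvent control.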

Spodoptera litura [4] = test: Insecticidal activity against third-instar larval stage of prestarved Spodoptera litura in castor leaf assessed as mortality at 0.1% treated for 2 secs before larval infestation measured after 24 hr by feeding method
Outline: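 Castor leaf is dipped 2 s in 0.1% compound solution, air-dried, and placed on moist filter paper in 9 cm Petri plates. Larvae starved 4 h beforehand are released singly, one per plate. Thirty replicates per treatment, solvent control. Mortality is scored after 24 h.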

Fusarium oxysporum = test: Fungicidal activity against Fusarium oxysporum by poisoned food technique; conditions: read-out: ED50 (the source's name)
Alternaria porri = test: Fungicidal activity against Alternaria porri by poisoned food technique; conditions: read-out: ED50 (the source's name)
Rhizoctonia solani = test: Fungicidal activity against Rhizoctonia solani by poisoned food technique; conditions: read-out: ED50 (the source's name)
Macrophomina phaseolina = test: Fungicidal activity against Rhizoctonia bataticola by poisoned food technique; conditions: read-out: ED50 (the source's name)
Athelia rolfsii = test: Fungicidal activity against Athelia rolfsii by poisoned food technique; conditions: Agroathelia rolfsii; read-out: ED50 (the source's name)

SMILES	mortality (Callosobruchus maculatus)	mortality (Tribolium castaneum [1])	mortality at 20 mg/kg (Tribolium castaneum [2])	mortality (Spodoptera litura [3])	mortality (Spodoptera litura [4])	EC50 (Fusarium oxysporum)	EC50 (Alternaria porri)	EC50 (Rhizoctonia solani)	EC50 (Macrophomina phaseolina)	EC50 (Athelia rolfsii)
CCOC(=O)CC(SP(=S)(OC)OC)C(=O)OCC (configuration not stated) [MALATHION]	100%	100%	100%	–	–	–	–	–	–	–
CCn1cc(C(=O)N/N=C/c2ccc3ccccc3c2)c(=O)c2ccc(C)nc21	0%	–	10%	10%	70%	89.5 µg/mL (≈ 233 µM)	75.6 µg/mL (≈ 197 µM)	192 µg/mL (≈ 498 µM)	256 µg/mL (≈ 666 µM)	202 µg/mL (≈ 526 µM)

Reference: ChEMBL document CHEMBL3045963, “Synthesis of nalidixic acid based hydrazones as novel pesticides” (2010)
